# Data published in ChEMBL document CHEMBL4229342, “Synthesis of novel proxyphylline derivatives with dual Anti-Candida albicans and anticancer activity” (Eur J Med Chem, 2018).
# Experiments:
# [1] = tested on: MCF7; test: Antiproliferative activity against human MCF7 cells assessed as cell viability at 100 uM after 72 hrs by MTT assay; type: functional; details: MCF7, 72 h, read-out: Activity
# Procedure, shortened: (§1)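 MTT viability assay in CCRF-CEM and MCF-7 cells after 72 h exposure at 25, 50, 100 and 200 µM. Results are relative to control cells without inhibitor in 0.5% DMSO. Done in triplicate; values are means ± SD of three independent experiments.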
# [2] = tested on: MCF7; test: Antiproliferative activity against human MCF7 cells assessed as cell viability at 50 uM after 72 hrs by MTT assay; type: functional; details: MCF7, 72 h, read-out: Activity; procedure, shortened: as §1
# [3] = tested on: Candida albicans; test: Growth inhibition of Candida albicans ATCC 90028 at 0.5 ug/ml incubated for 18 hrs at 35 degC by broth microdilution method relative to control; type: functional; details: ATCC 90028, 18 h, read-out: GI
# [4] = tested on: MCF7; test: Antiproliferative activity against human MCF7 cells assessed as cell viability at 200 uM after 72 hrs by MTT assay; type: functional; details: MCF7, 72 h, read-out: Activity; procedure, shortened: as §1
# [5] = tested on: Candida albicans; test: Inhibition of biofilm formation of Candida albicans ATCC 90028 after 48 hrs by XTT assay; type: functional, organism-based; details: ATCC 90028, 48 h
# [6] = tested on: Candida albicans; test: Growth inhibition of Candida albicans ATCC 90028 at 2 ug/ml incubated for 18 hrs at 35 degC by broth microdilution method relative to control; type: functional; details: ATCC 90028, 18 h, read-out: GI
# [7] = Toxicity in Galleria mellonella larvae infected with Candida albicans ATCC 90028 infected with 31 uM compound pre-treated cell suspensions assessed as survival incubated in dark for 144 hrs at 30 degC and measured every 24 hrs; type: organism-based; details: in vivo
# [8] = tested on: MCF7; test: Antiproliferative activity against human MCF7 cells after 72 hrs by MTT assay; type: functional, cell-based; details: MCF7, 72 h
# Procedure, shortened: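 EC50 was derived from a repeat 72 h MTT assay in CCRF-CEM or MCF-7 cells. It is the concentration killing 50% of tumour cells compared with control cells incubated without inhibitor in 0.5% DMSO.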
# [9] = tested on: CCRF-CEM; test: Antiproliferative activity against human CCRF-CEM cells assessed as cell viability at 100 uM after 72 hrs by MTT assay; type: functional; details: read-out: Activity; procedure, shortened: as §1
# [10] = tested on: Candida albicans; test: Growth inhibition of Candida albicans ATCC 90028 at 16 ug/ml incubated for 48 hrs at 35 degC by broth microdilution method relative to control; type: functional; details: ATCC 90028, 48 h, read-out: GI
# [11] = tested on: Vero; test: Cytotoxicity in African green monkey Vero cells up to 64 ug/ml incubated for 3 to 18 hrs by XTT assay; type: cell-based; details: chlorocebus sabaeus
# [12] = tested on: Candida albicans; test: Inhibition of cell adhesion of Candida albicans ATCC 90028 to African green monkey Vero cells at 0.0625 ug/ml relative to untreated control; type: functional; details: ATCC 90028, Vero
# [13] = tested on: Candida albicans; test: Growth inhibition of Candida albicans ATCC 90028 at 8 ug/ml incubated for 48 hrs at 35 degC by broth microdilution method relative to control; type: functional; details: ATCC 90028, 48 h, read-out: GI
# [14] = tested on: Candida albicans; test: Growth inhibition of Candida albicans ATCC 90028 at 0.0313 ug/ml incubated for 18 hrs at 35 degC by broth microdilution method relative to control; type: functional; details: ATCC 90028, 18 h, read-out: GI
# [15] = tested on: Candida albicans; test: Growth inhibition of Candida albicans ATCC 90028 at 2 ug/ml incubated for 4 hrs at 35 degC by broth microdilution method relative to control; type: functional; details: ATCC 90028, 4 h, read-out: GI
# [16] = tested on: Candida albicans; test: Inhibition of cell adhesion of Candida albicans ATCC 90028 to African green monkey Vero cells at 16 ug/ml relative to untreated control; type: functional; details: ATCC 90028, Vero
# [17] = tested on: Candida albicans; test: Fungicidal activity against Candida albicans ATCC 90028 assessed as log reduction in cell viability at 16 ug/ml after 48 hrs at 35 degC; type: functional
# Procedure, shortened: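 MFC assay on C. albicans ATCC 90028 following M27-A3, at the molar equivalent of 16 µg/mL. CFU of treated cells were compared with CFU of the untreated inoculum. Activity is given as lg R = lg CFU/mL control − lg CFU/mL treated, and lg R ≥3 was defined as fungicidal. Values are means of two independent experiments.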
# [18] = tested on: Candida albicans; test: Growth inhibition of Candida albicans ATCC 90028 at 0.0313 ug/ml incubated for 4 hrs at 35 degC by broth microdilution method relative to control; type: functional; details: ATCC 90028, 4 h, read-out: GI
# [19] = tested on: Candida albicans; test: Growth inhibition of Candida albicans ATCC 90028 at 4 ug/ml incubated for 18 hrs at 35 degC by broth microdilution method relative to control; type: functional; details: ATCC 90028, 18 h, read-out: GI
# [20] = tested on: Candida albicans; test: Growth inhibition of Candida albicans ATCC 90028 at 1 ug/ml incubated for 4 hrs at 35 degC by broth microdilution method relative to control; type: functional; details: ATCC 90028, 4 h, read-out: GI
# [21] = tested on: CCRF-CEM; test: Antiproliferative activity against human CCRF-CEM cells assessed as cell viability at 25 uM after 72 hrs by MTT assay; type: functional; details: read-out: Activity; procedure, shortened: as §1
# [22] = tested on: Candida albicans; test: Growth inhibition of Candida albicans ATCC 90028 at 0.25 ug/ml incubated for 18 hrs at 35 degC by broth microdilution method relative to control; type: functional; details: ATCC 90028, 18 h, read-out: GI
# [23] = tested on: Candida albicans; test: Growth inhibition of Candida albicans ATCC 90028 at 0.125 ug/ml incubated for 4 hrs at 35 degC by broth microdilution method relative to control; type: functional; details: ATCC 90028, 4 h, read-out: GI
# [24] = tested on: Candida albicans; test: Fungicidal activity against Candida albicans ATCC 90028 assessed as drug level causing 3 fold reduction in bacterial count after 48 hrs at 35 degC; type: functional; details: ATCC 90028, 48 h
# [25] = tested on: Candida albicans; test: Growth inhibition of Candida albicans ATCC 90028 at 1 ug/ml incubated for 18 hrs at 35 degC by broth microdilution method relative to control; type: functional; details: ATCC 90028, 18 h, read-out: GI
# [26] = tested on: Candida albicans; test: Growth inhibition of Candida albicans ATCC 90028 at 4 uM incubated for 48 hrs at 35 degC by broth microdilution method relative to control; type: functional; details: ATCC 90028, 48 h
# [27] = tested on: Candida albicans; test: Growth inhibition of Candida albicans ATCC 90028 at 0.25 ug/ml incubated for 4 hrs at 35 degC by broth microdilution method relative to control; type: functional; details: ATCC 90028, 4 h, read-out: GI
# [28] = tested on: MCF7; test: Antiproliferative activity against human MCF7 cells assessed as cell viability at 25 uM after 72 hrs by MTT assay; type: functional; details: MCF7, 72 h, read-out: Activity; procedure, shortened: as §1
# [29] = tested on: CCRF-CEM; test: Antiproliferative activity against human CCRF-CEM cells assessed as cell viability at 50 uM after 72 hrs by MTT assay; type: functional; details: read-out: Activity; procedure, shortened: as §1
# [30] = tested on: Candida albicans; test: Growth inhibition of Candida albicans ATCC 90028 at 0.125 ug/ml incubated for 18 hrs at 35 degC by broth microdilution method relative to control; type: functional; details: ATCC 90028, 18 h, read-out: GI
# [31] = tested on: Candida albicans; test: Growth inhibition of Candida albicans ATCC 90028 at 8 ug/ml incubated for 4 hrs at 35 degC by broth microdilution method relative to control; type: functional; details: ATCC 90028, 4 h, read-out: GI
# [32] = tested on: Candida albicans; test: Growth inhibition of Candida albicans ATCC 90028 at 8 ug/ml incubated for 18 hrs at 35 degC by broth microdilution method relative to control; type: functional; details: ATCC 90028, 18 h, read-out: GI
# [33] = tested on: Vero; test: Cytotoxicity in African green monkey Vero cells at 256 ug/ml incubated for 3 to 18 hrs by XTT assay; type: cell-based; details: chlorocebus sabaeus
# [34] = tested on: Candida albicans; test: Growth inhibition of Candida albicans ATCC 90028 at 0.0625 ug/ml incubated for 4 hrs at 35 degC by broth microdilution method relative to control; type: functional; details: ATCC 90028, 4 h, read-out: GI
# [35] = tested on: Candida albicans; test: Growth inhibition of Candida albicans ATCC 90028 at 16 ug/ml incubated for 18 hrs at 35 degC by broth microdilution method relative to control; type: functional; details: ATCC 90028, 18 h, read-out: GI
Structure (SMILES),viability at 100 µM [1] [%],viability at 50 µM [2] [%],inhibition of growth at 0.5 µg/mL [3] [%],viability at 200 µM [4] [%],IC50 [5] [µM],inhibition of growth at 2 µg/mL [6] [%],"survival at 24 h, 31 µM [7] [%]",EC50 [8] [µM],viability at 100 µM [9] [%],inhibition of growth at 16 µg/mL [10] [%],Activity [11],inhibition at 0.0625 µg/mL [12] [%],inhibition of growth at 8 µg/mL [13] [%],inhibition of growth at 0.0313 µg/mL [14] [%],inhibition of growth at 2 µg/mL [15] [%],inhibition at 16 µg/mL [16] [%],log(activity) [17],inhibition of growth at 0.0313 µg/mL [18] [%],inhibition of growth at 4 µg/mL [19] [%],inhibition of growth at 1 µg/mL [20] [%],other results
CC(Cn1cnc2c1c(=O)n(C)c(=O)n2C)OCc1cn(CCCn2nc3c(Br)c(Br)c(Br)c(Br)c3n2)nn1 (stereo not given),59.1,59.8,99.2,53.7,20,99.9,90 to 100,80,0,100,Non-Toxic,89,99.9,99.1,99.1,100,8,99.1,100,99.1,viability at 25 µM [21]: 0%; inhibition of growth at 0.25 µg/mL [22]: 99.4%; inhibition of growth at 0.125 µg/mL [23]: 99%; MFC [24]: 5 µM; inhibition of growth at 1 µg/mL [25]: 99.4%; MIC [26]: 10 µM; inhibition of growth at 0.25 µg/mL [27]: 99.1%; viability at 25 µM [28]: 58.3%; viability at 50 µM [29]: 0%; inhibition of growth at 0.125 µg/mL [30]: 99.1%; inhibition of growth at 8 µg/mL [31]: 99.1%; inhibition of growth at 8 µg/mL [32]: 100%; Activity [33]: Toxic; inhibition of growth at 0.0625 µg/mL [34]: 99%; inhibition of growth at 16 µg/mL [35]: 100%
CC(CN1c2ccccc2Sc2ccccc21)OC(=O)OC(C)Cn1cnc2c1c(=O)n(C)c(=O)n2C (stereo not given),27.1,38.3,99.9,20.8,248,100,90 to 100,80,0,100,Non-Toxic,89,100,99.6,99.5,100,8,99.2,100,99.5,viability at 25 µM [21]: 22.1%; inhibition of growth at 0.25 µg/mL [22]: 99.9%; inhibition of growth at 0.125 µg/mL [23]: 99.1%; MFC [24]: 15 µM; inhibition of growth at 1 µg/mL [25]: 100%; MIC [26]: 4 µM; inhibition of growth at 0.25 µg/mL [27]: 99%; viability at 25 µM [28]: 58.8%; viability at 50 µM [29]: 7.9%; inhibition of growth at 0.125 µg/mL [30]: 99.9%; inhibition of growth at 8 µg/mL [31]: 100%; inhibition of growth at 8 µg/mL [32]: 100%; Activity [33]: Toxic; inhibition of growth at 0.0625 µg/mL [34]: 99.1%; inhibition of growth at 16 µg/mL [35]: 100%
